Results taken from ChEMBL document CHEMBL4321879, “Novel Class of Colony-Stimulating Factor 1 Receptor Kinase Inhibitors Based on an o-Aminopyridyl Alkynyl Scaffold as Potential Treatment for Inflammatory Disorders” (J Med Chem, 2020).

Target: Macrophage colony-stimulating factor 1 receptor (Homo sapiens, UniProt P07333)
Experiment: Inhibition of recombinant CSF1R (unknown origin) using poly (Glu, Tyr)4:1 as substrate measured after 1 hr by ELISA
Conditions: not given

Macrophage colony-stimulating factor 1 receptor, sequence (P07333 whole entry): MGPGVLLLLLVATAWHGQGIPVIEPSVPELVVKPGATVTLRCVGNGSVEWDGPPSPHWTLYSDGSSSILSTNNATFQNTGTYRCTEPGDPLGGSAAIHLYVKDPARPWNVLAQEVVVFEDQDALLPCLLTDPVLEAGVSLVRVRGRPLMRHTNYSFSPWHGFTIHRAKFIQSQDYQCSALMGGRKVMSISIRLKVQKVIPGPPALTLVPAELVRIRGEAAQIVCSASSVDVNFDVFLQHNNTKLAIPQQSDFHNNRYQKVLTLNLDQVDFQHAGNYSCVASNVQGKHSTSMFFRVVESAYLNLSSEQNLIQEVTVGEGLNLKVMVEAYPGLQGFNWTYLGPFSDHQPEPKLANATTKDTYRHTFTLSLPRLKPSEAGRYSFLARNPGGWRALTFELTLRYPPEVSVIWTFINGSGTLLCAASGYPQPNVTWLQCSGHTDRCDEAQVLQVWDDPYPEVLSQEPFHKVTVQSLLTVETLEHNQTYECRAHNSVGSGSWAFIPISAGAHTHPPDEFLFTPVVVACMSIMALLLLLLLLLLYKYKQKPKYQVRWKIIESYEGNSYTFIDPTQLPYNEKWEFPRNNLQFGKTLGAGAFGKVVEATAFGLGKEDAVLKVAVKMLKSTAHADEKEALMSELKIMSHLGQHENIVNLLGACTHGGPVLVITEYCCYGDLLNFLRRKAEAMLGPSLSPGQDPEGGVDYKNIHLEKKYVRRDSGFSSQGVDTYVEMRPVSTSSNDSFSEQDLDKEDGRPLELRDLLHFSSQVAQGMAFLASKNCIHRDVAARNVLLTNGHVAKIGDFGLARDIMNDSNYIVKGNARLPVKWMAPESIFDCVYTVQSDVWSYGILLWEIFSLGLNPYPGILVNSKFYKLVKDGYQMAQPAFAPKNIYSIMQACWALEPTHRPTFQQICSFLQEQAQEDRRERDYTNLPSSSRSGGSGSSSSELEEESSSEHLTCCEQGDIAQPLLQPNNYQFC

SMILES	IC50
Cc1ccc(C(=O)Nc2ccccc2Cl)cc1C#Cc1cc(-c2cnn(C)c2)cnc1N	318 nM
Cc1ccc(C(=O)Nc2ccc(CN3CCN(C)CC3)c(C(F)(F)F)c2)cc1C#Cc1cncc2ccccc12	46 nM
COc1cc(NC(=O)c2cccc(C#Cc3cc(-c4cnn(C)c4)cnc3N)c2)cc(OC)c1	16.1 nM
Cc1cc(C(=O)Nc2ccc(Cl)cc2)ccc1C#Cc1cc(-c2cnn(C)c2)cnc1N	> 1000 nM
COc1cc(NC(=O)c2ccc(C)c(C#Cc3cncc4ccccc34)c2)cc(OC)c1	23.4 nM
COc1cc(NC(=O)c2ccc(C)c(C#Cc3cnc4cccnn34)c2)cc(OC)c1	25.1 nM
COc1cc(NC(=O)c2ccc(C(C)C)c(C#Cc3cc(-c4cnn(C)c4)cnc3N)c2)cc(OC)c1	> 1000 nM
Cc1ccc(CNc2ccc(Cl)cc2)cc1C#Cc1cc(-c2cnn(C)c2)cnc1N	> 1000 nM
Cc1ccc(C(=O)N(C)c2ccc(Cl)cc2)cc1C#Cc1cc(-c2cnn(C)c2)cnc1N	> 1000 nM
COc1cc(NC(=O)c2ccc(C)c(C#Cc3cccnc3N)c2)cc(OC)c1	28.5 nM
COc1ccccc1NC(=O)c1ccc(C)c(C#Cc2cc(-c3cnn(C)c3)cnc2N)c1	20.2 nM
COc1cc(NC(=O)c2ccc(C(F)(F)F)c(C#Cc3cc(-c4cnn(C)c4)cnc3N)c2)cc(OC)c1	> 1000 nM
Cc1ccc(C(=O)Nc2ccc(Cl)c(Cl)c2)cc1C#Cc1cc(-c2cnn(C)c2)cnc1N	10.8 nM
COc1cc(NC(=O)c2ccc(F)c(C#Cc3cc(-c4cnn(C)c4)cnc3N)c2)cc(OC)c1	160 nM
COc1cc(NC(=O)c2ccc(OC)c(C#Cc3cc(-c4cnn(C)c4)cnc3N)c2)cc(OC)c1	263 nM
COc1cc(NC(=O)c2ccc(C)c(C#Cc3cccnc3)c2)cc(OC)c1	219 nM
COc1cc(NC(=O)c2ccc(C)c(C#Cc3cc(Cl)cnc3N)c2)cc(OC)c1	16.6 nM

Other lines, results leading:

IC50	SMILES
8.1 nM	CNC(=O)c1cnc(N)c(C#Cc2cc(C(=O)Nc3cc(OC)cc(OC)c3)ccc2C)c1
2.4 nM	Cc1ccc(C(=O)Nc2cccc(C(F)(F)F)c2)cc1C#Cc1cc(-c2cnn(C)c2)cnc1N
3 nM	Cc1ccc(C(=O)Nc2ccc(C(F)(F)F)cc2)cc1C#Cc1cc(-c2cnn(C)c2)cnc1N
7.2 nM	Cc1ccc(NC(=O)c2ccc(Cl)cc2)cc1C#Cc1cc(-c2cnn(C)c2)cnc1N
5.5 nM	COC(=O)c1cnc(N)c(C#Cc2cc(C(=O)Nc3cc(OC)cc(OC)c3)ccc2C)c1
2.6 nM	COc1cc(NC(=O)c2ccc(C)c(C#Cc3cc(-c4cnn(C)c4)cnc3N)c2)cc(OC)c1
6.5 nM	COc1cc(NC(=O)c2ccc(Cl)c(C#Cc3cc(-c4cnn(C)c4)cnc3N)c2)cc(OC)c1
1.3 nM	Cc1ccc(C(=O)Nc2cccc(Cl)c2)cc1C#Cc1cc(-c2cnn(C)c2)cnc1N
5.9 nM	Cc1ccc(C(=O)Nc2ccc(Cl)cc2Cl)cc1C#Cc1cc(-c2cnn(C)c2)cnc1N
1.4 nM	COc1ccc(NC(=O)c2ccc(C)c(C#Cc3cc(-c4cnn(C)c4)cnc3N)c2)cc1
6.5 nM	Cc1ccc(C(=O)Nc2ccccc2)cc1C#Cc1cc(-c2cnn(C)c2)cnc1N
3.5 nM	COc1cc(NC(=O)c2ccc(C)c(C#Cc3cc(C(N)=O)cnc3N)c2)cc(OC)c1
1.4 nM	COc1cccc(NC(=O)c2ccc(C)c(C#Cc3cc(-c4cnn(C)c4)cnc3N)c2)c1

Target: Fibroblast growth factor receptor 1 (Homo sapiens, UniProt P11362)
Experiment: Inhibition of recombinant human N-terminal GST-tagged FGFR1 (456 to 765 residues) expressed in baculovirus infected Sf21 insect cells using poly (Glu, Tyr)4:1 as substrate measured after 1 hr by ELISA
Conditions: not given
Outline: (§1)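 Recombinant kinase was incubated with compound in reaction buffer containing 5 μM ATP, in wells precoated with poly(Glu,Tyr) 4:1, for 1 h at 37 °C. Phosphorylation was detected by ELISA.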

Fibroblast growth factor receptor 1, sequence (P11362 whole entry, the tested form may be a part): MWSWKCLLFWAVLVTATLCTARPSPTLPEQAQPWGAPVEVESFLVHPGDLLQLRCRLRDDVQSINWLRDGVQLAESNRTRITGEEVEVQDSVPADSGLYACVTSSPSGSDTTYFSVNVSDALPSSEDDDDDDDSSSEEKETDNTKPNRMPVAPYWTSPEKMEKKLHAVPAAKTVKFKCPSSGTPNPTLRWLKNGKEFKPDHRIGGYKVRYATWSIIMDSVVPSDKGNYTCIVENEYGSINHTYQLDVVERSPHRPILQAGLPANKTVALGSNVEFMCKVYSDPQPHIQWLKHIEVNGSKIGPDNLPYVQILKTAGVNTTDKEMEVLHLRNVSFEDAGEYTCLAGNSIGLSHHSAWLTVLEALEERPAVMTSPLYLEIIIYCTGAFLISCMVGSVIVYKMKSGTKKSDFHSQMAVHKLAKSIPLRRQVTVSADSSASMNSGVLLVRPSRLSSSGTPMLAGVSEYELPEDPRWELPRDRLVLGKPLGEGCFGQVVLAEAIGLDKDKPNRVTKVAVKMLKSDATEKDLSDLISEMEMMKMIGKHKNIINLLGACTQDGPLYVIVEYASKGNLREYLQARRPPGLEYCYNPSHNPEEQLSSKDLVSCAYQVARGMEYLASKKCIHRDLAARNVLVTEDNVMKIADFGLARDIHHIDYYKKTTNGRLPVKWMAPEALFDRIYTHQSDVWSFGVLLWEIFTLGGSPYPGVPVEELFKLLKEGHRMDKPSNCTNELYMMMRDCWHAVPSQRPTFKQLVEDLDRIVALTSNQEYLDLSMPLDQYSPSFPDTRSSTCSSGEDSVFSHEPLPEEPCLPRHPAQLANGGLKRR

IC50	SMILES
> 1000 nM	COc1cc(NC(=O)c2ccc(C)c(C#Cc3cncc4ccccc34)c2)cc(OC)c1

Target: Fibroblast growth factor receptor 2 (Homo sapiens, UniProt P21802)
Experiment: Inhibition of recombinant human N-terminal His6-tagged FGFR2 (456 to 770 residues) expressed in baculovirus infected Sf21 insect cells using poly (Glu, Tyr)4:1 as substrate measured after 1 hr by ELISA
Conditions: not given
Outline: as §1

Fibroblast growth factor receptor 2, sequence (P21802 whole entry, the tested form may be a part): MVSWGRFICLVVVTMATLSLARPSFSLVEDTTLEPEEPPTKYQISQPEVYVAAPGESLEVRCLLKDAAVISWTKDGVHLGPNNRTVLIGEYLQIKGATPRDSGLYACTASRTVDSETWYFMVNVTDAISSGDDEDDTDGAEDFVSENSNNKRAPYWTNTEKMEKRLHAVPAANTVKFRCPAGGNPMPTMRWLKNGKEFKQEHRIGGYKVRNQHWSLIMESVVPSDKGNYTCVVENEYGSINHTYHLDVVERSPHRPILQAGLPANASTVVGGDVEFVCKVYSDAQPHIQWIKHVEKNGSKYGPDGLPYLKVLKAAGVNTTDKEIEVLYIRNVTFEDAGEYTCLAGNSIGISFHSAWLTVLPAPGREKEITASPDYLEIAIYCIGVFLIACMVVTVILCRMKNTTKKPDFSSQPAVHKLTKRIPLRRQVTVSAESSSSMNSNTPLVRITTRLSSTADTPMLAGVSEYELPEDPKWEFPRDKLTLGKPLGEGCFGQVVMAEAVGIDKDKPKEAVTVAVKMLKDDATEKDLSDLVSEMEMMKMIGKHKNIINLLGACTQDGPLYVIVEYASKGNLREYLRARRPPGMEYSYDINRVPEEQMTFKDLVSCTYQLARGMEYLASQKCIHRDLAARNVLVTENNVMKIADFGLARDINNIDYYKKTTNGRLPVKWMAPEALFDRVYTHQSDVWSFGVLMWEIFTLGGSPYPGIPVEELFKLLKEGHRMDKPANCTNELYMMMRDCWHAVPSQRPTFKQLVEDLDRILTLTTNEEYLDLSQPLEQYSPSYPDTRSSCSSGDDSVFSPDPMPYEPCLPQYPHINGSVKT

IC50	SMILES
> 1000 nM	COc1cc(NC(=O)c2ccc(C)c(C#Cc3cncc4ccccc34)c2)cc(OC)c1

Target: Fibroblast growth factor receptor 3 (Homo sapiens, UniProt P22607)
Experiment: Inhibition of recombinant human N-terminal His6-tagged FGFR3 (447 to 761 residues) expressed in baculovirus infected Sf21 insect cells using poly (Glu, Tyr)4:1 as substrate measured after 1 hr by ELISA
Conditions: not given
Outline: as §1

Fibroblast growth factor receptor 3, sequence (P22607 whole entry, the tested form may be a part): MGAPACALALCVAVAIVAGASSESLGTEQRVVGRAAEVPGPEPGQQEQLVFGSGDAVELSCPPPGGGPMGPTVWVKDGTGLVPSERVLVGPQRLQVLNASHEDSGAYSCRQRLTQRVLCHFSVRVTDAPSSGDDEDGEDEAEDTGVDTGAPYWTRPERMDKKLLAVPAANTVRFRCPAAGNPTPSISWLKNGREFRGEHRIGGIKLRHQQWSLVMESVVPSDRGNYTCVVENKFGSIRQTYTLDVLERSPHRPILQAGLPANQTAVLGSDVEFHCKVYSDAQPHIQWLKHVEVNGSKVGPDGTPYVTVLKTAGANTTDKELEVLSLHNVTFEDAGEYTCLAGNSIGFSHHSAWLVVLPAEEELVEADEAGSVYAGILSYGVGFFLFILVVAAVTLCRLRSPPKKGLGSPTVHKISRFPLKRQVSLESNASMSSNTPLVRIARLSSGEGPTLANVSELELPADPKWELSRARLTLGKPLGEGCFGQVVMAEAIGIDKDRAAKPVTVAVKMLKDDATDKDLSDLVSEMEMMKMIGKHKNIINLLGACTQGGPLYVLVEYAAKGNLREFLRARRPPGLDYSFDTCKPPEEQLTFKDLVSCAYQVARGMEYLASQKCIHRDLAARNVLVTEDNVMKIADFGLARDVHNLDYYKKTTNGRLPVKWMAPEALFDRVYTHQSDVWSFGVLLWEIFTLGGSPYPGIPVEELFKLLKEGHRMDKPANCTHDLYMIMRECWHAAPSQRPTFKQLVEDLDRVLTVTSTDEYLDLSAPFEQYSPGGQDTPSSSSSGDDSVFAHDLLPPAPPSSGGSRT

IC50	SMILES
> 1000 nM	COc1cc(NC(=O)c2ccc(C)c(C#Cc3cncc4ccccc34)c2)cc(OC)c1

Target: Fibroblast growth factor receptor 4 (Homo sapiens, UniProt P22455)
Experiment: Inhibition of recombinant human N-terminal His6-tagged FGFR4 (442 to 755 residues) expressed in baculovirus infected Sf21 insect cells using poly (Glu, Tyr)4:1 as substrate measured after 1 hr by ELISA
Conditions: not given
Outline: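 ELISA kinase assay: recombinant kinase added to wells precoated with poly(Glu,Tyr)4:1 and incubated with compound in reaction buffer containing 5 μM ATP, 37 °C for 1 h; wells then washed before antibody detection.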

Fibroblast growth factor receptor 4, sequence (P22455 whole entry, the tested form may be a part): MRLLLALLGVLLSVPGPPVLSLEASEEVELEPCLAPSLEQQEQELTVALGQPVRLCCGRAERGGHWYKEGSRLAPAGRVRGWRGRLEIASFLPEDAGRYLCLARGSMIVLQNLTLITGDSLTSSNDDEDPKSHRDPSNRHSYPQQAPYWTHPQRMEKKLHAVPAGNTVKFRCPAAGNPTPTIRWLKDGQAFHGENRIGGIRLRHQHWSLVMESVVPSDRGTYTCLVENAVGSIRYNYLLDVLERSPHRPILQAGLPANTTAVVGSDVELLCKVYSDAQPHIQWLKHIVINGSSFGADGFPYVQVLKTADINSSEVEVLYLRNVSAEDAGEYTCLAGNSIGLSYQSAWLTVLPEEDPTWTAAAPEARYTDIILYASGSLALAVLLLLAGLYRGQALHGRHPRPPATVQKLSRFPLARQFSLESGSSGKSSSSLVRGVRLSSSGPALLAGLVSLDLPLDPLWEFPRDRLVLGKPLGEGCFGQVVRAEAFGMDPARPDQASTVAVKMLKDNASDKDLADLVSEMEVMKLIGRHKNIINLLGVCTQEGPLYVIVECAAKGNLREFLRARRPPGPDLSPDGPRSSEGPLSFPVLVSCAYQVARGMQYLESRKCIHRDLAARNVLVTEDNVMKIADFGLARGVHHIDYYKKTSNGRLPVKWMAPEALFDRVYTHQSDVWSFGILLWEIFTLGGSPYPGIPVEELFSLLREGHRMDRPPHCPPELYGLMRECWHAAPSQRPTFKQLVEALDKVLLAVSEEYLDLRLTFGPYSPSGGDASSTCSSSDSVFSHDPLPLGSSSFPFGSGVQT

IC50	SMILES
> 1000 nM	COc1cc(NC(=O)c2ccc(C)c(C#Cc3cncc4ccccc34)c2)cc(OC)c1

System: RAW264.7
Experiment: Antiinflammatory activity in mouse RAW264.7 cells assessed as reduction in LPS-induced TNFalpha release measured after 24 hrs by ELISA
Assay type: functional, cell-based
Conditions: RAW264.7, 24 h
Outline: (§2)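 RAW264.7 cells in DMEM with 10% FBS and 0.125% DMSO were incubated with compound, then primed with LPS 1 μg/mL for 24 h. Supernatant TNF-α and IL-6 measured by mouse ELISA. IC50 from log(inhibitor) versus normalized response nonlinear fit.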

IC50	SMILES
400 nM	FC(F)(F)c1ccc(CNc2ccc(Cc3c[nH]c4ncc(Cl)cc34)cn2)cn1 [PEXIDARTINIB]

System: RAW264.7
Experiment: Antiinflammatory activity in mouse RAW264.7 cells assessed as reduction in LPS-induced IL6 release measured after 24 hrs by ELISA
Assay type: functional, cell-based
Conditions: RAW264.7, 24 h
Outline: as §2

IC50	SMILES
430 nM	FC(F)(F)c1ccc(CNc2ccc(Cc3c[nH]c4ncc(Cl)cc34)cn2)cn1 [PEXIDARTINIB]

System: not listed separately
Experiment: Cytotoxicity against mouse RAW264.7 cells assessed as reduction in cell viability measured after 24 hrs by CCK8 assay
Assay type: cell-based
Conditions: not given
Outline: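 RAW264.7 cells were seeded in triplicate in DMEM and exposed to compound for 24 h. CCK-8 was added, incubated 1 h, and absorbance read at 450 nm with 570 nm reference. CC50 from log(inhibitor) versus normalized response nonlinear fit.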

SMILES	CC50 at 24 h
FC(F)(F)c1ccc(CNc2ccc(Cc3c[nH]c4ncc(Cl)cc34)cn2)cn1 [PEXIDARTINIB]	20500 nM
